Results: ChEMBL document CHEMBL4387703, “Lead optimization and biological evaluation of fragment-based cN-II inhibitors” (Eur J Med Chem, 2019)
Activity calls are given as the source filed them. The calls are words filed in the database; no cut-off is given here.

These molecules were tested against T1, 5'-nucleotidase (Rattus norvegicus) (UniProt P21588) (assay: Inhibition of purified rat liver 5'-nucleotidase using IMP as substrate assessed as reduction in substrate dephosphorylation at 7 to 10 mM).
T1 sequence (whole entry): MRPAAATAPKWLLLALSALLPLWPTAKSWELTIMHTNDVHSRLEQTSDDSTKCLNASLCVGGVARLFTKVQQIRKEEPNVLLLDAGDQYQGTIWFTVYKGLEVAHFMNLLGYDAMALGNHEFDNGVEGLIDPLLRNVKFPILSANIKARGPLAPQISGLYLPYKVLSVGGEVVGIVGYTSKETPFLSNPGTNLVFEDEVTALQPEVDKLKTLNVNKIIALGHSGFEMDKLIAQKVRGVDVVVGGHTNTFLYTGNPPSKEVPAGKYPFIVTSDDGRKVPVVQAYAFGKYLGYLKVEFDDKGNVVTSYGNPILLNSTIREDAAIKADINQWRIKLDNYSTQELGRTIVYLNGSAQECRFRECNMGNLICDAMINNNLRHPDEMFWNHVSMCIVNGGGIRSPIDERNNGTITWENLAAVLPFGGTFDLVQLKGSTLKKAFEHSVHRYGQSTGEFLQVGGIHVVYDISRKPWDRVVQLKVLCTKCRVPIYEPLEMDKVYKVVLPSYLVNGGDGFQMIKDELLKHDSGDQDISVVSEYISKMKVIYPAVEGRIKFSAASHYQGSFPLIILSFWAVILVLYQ
Work on `CC(C)CSC[C@H]1O[C@@H](n2cnc3c(=O)[nH]cnc32)[C@H](O)[C@@H]1O` yielded an inhibition of 50%.

What follows are molecules tested against 5'-nucleotidase (Homo sapiens) (UniProt P21589) (assay: Inhibition of recombinant cN-II (unknown origin) assessed as reduction in inorganic phosphate production at 200 uM pre-incubated for 10 mins followed by addition of IMP as substrate and measured after 5 mins by malachite green based assay relative to control).
5'-nucleotidase (Homo sapiens), sequence (P21589 whole entry): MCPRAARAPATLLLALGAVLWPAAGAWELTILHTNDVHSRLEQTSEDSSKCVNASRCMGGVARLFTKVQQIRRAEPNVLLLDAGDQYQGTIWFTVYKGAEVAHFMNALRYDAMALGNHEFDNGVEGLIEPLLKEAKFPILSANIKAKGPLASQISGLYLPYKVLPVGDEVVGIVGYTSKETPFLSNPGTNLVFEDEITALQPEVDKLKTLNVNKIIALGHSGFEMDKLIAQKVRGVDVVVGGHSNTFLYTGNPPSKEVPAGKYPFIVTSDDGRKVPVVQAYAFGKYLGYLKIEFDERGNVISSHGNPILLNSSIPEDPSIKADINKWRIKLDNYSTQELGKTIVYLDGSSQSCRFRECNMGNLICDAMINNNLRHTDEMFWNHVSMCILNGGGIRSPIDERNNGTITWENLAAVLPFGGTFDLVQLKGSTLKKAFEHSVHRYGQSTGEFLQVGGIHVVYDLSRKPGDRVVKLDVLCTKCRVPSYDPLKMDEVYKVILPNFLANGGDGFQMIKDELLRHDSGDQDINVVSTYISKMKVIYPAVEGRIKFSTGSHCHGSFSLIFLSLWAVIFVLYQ
Method in brief: (§1)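 Purified recombinant cN-II (0.1 μM final) in 50 mM imidazole pH 6.5, 500 mM NaCl and 10 mM MgCl2 was preincubated on ice with compound for 10 min. IMP (50 μM, equimolar Mg) was then added for 5 min at 37 °C.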
Molecule `O=C(Nc1ncnc2c1ncn2COCc1ccccc1)c1cccc(-c2ccccc2)c1` has an inhibition of 34%. For `O=C(Nc1ncnc2ncn(Cc3ccccc3)c12)c1cccc(-c2ccccc2)c1`, the inhibition was 52%. `O=C(Nc1ncnc2[nH]cnc12)c1cccc(-c2ccc(-c3nn[nH]n3)cc2)c1` showed an inhibition of 60%. Molecule `CC(=O)OCCn1cnc2c(NC(=O)c3cccc(-c4ccccc4)c3)ncnc21` has an inhibition of 62%. With `CCOC(=O)Cn1cnc2c(NC(=O)c3cccc(-c4ccccc4)c3)ncnc21` the inhibition was 60%. In the case of `CCOC(=O)Cn1cnc2c(NC(=O)c3ccc(-c4ccccc4-c4nn[nH]n4)cc3)ncnc21`, the inhibition is reported as 27%. `CCOP(=O)(O)Cn1cnc(-c2cccc(-c3cccc(C(=O)Nc4ncnc5nc[nH]c45)c3)c2)c1` gave an inhibition of 75%. Work on `O=C(Nc1ncnc2nc[nH]c12)c1cccc(-c2cccc(-c3cn(CP(=O)(O)O)cn3)c2)c1` yielded an inhibition of 49%. For `CCOP(=O)(Cn1cnc2c(NC(=O)c3cccc(-c4ccccc4)c3)ncnc21)OCC`, the inhibition was 47%. `CCOP(=O)(O)Cn1cnc(-c2cccc(-c3cccc(C(=O)Nc4ncnc5ncn(COCc6ccccc6)c45)c3)c2)c1` gave an inhibition of 60%. Molecule `O=C(Nc1ncnc2c1ncn2CCO)c1cccc(-c2ccccc2)c1` has an inhibition of 46%. In the case of `O=C(Nc1ncnc2[nH]cnc12)c1cccc(-c2cccc(-c3nn[nH]n3)c2)c1`, the inhibition is reported as 50%. Molecule `O=C(Nc1ncnc2ncn(COCc3ccccc3)c12)c1cccc(-c2ccccc2)c1` has an inhibition of 50%. `O=C(O)Cn1cnc2c(NC(=O)c3cccc(-c4ccccc4)c3)ncnc21` gave an inhibition of 62%. Work on `O=C(Nc1ncnc2[nH]cnc12)c1ccc(-c2ccccc2-c2nn[nH]n2)cc1` yielded an inhibition of 10%. In the case of `O=C(Nc1ncnc2c1ncn2Cc1ccccc1)c1cccc(-c2ccccc2)c1`, the inhibition is reported as 57%. Work on `O=C(Nc1ncnc2[nH]cnc12)c1cccc(-c2ccccc2)c1` yielded an inhibition of 68%. Molecule `CCOC(=O)Cn1cnc2c(N)ncnc21` has an inhibition of 3%. Molecule `O=C(Nc1ncnc2[nH]cnc12)c1ccccc1-c1ccc(-c2nn[nH]n2)cc1` has an inhibition of 30%. `O=C(Nc1ncnc2[nH]cnc12)c1cccc(-c2ccccc2-c2nn[nH]n2)c1` was tested, and the inhibition was 27%.

What follows are molecules tested against T1, 5'-nucleotidase (Rattus norvegicus) (assay: Inhibition of purified rat liver 5'-nucleotidase using IMP as substrate assessed as reduction in substrate dephosphorylation at 2 to 6 mM).
With `CC(C)CSC[C@H]1O[C@@H](n2cnc3c(N)ncnc32)[C@H](O)[C@@H]1O` the inhibition was 50%.

What follows are molecules tested against 5'-nucleotidase (Homo sapiens) (UniProt P21589) (assay: Inhibition of recombinant cN-II (unknown origin) assessed as reduction in inorganic phosphate production at 1 mM pre-incubated for 10 mins followed by addition of IMP as substrate and measured after 5 mins by malachite green based assay relative to control).
Method in brief: as §1
With `Nc1ncnc2ncn(Cc3ccccc3)c12` the inhibition was 26%. In the case of `CC(=O)OCCn1cnc2c(N)ncnc21`, the inhibition is reported as “inactive”. `Nc1ncnc2c1ncn2COCc1ccccc1` showed an inhibition of 13%. For `CCOP(=O)(Cn1cnc2c(N)ncnc21)OCC`, the inhibition was “inactive”. In the case of `Nc1ncnc2c1ncn2Cc1ccccc1`, the inhibition is reported as 23%. For `Nc1ncnc2ncn(COCc3ccccc3)c12`, the inhibition was “inactive”.
